Assay results as given in article PMC7563999 (Acta Pharmaceutica Sinica. B, 2020).
pIC50: −log10 of the molar value. Several values for one entry are separate records, joined by “and”; a condition that tells them apart may be missing. Identical values can stand only once. Entries after “also recorded” stand apart in the source; their conditions may differ.

Tests used:
[1] = target: T1, α1A-AR (Homo sapiens, UniProt P35348); test: Western blot analysis of α1A-AR level in α1A-AR stably transfected HEK293 cells; type: cell-based; details: for DC50: read-out: DC50 (concentration required for 50% protein degradation) of α1A-AR, α1A-AR stably transfected HEK293 cells, 12 h, Western blot; for effect on α1A-AR level (Western blot, in words): α1A-AR HEK293 cells, indicated concentrations 12 h, 3 μmol/L for indicated time
T1 sequence (P35348 1-466): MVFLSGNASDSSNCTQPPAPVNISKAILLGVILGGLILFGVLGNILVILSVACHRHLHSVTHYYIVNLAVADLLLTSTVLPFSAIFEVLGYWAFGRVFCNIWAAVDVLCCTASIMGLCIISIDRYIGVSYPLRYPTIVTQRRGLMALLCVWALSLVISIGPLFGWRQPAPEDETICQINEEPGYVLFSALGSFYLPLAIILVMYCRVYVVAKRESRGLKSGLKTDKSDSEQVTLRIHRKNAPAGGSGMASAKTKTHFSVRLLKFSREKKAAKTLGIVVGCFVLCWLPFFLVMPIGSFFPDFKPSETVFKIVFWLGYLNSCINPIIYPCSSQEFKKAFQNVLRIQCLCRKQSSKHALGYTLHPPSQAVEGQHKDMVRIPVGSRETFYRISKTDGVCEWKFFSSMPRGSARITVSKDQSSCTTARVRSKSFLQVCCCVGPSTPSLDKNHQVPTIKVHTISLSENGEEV

[2] = system: PC-3 cells; test: CCK-8 antiproliferation assay on PC-3 cells; type: cell-based; details: for antiproliferation activity on PC-3 cells (in words): 1–100 μmol/L, 48 h; for pIC50: Homo sapiens, PC-3, 48 h, read-out: antiproliferative activity IC50
How it was run: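 PC-3 cells in RPMI-1640 with 10% FBS, 37 °C, 5% CO2. Seeded at 5000 cells/well, left 24 h, then exposed to test compound for 48 h; controls received DMSO only. CCK-8 reagent (WST-8/PMS) was added for 1 h at 37 °C and absorbance read at 450 nm. Viability was calculated against untreated-cell and cell-free blank wells.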

[3] = target: T2, α1D-AR (Homo sapiens, UniProt P25100); test: Western blot analysis of α1D-AR level in stably transfected HEK293 cells; type: cell-based; details: 12 h
T2 sequence (P25100 1-572): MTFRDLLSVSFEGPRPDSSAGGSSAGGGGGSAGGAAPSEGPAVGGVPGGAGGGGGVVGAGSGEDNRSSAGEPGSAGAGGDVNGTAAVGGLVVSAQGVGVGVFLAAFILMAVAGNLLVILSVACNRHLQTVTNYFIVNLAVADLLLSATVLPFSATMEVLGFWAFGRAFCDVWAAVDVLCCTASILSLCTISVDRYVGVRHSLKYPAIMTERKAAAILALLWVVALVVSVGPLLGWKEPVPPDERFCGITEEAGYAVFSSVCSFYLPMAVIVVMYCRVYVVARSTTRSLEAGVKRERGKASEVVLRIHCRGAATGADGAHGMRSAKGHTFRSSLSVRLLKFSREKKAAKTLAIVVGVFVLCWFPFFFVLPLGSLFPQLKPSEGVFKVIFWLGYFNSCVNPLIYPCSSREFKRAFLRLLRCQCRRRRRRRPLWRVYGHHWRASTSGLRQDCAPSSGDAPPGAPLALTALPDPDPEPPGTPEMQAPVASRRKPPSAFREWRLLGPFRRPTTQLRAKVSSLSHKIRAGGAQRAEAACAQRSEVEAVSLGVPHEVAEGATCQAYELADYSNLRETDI

[4] = system: PC-3 derived prostate cancer xenografts; test: PC-3 tumor xenograft model in nude mice; type: in vivo; details: 50 mg/kg daily intraperitoneal, two weeks
How it was run: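 Four-week-old nude mice were given PC-3 cells subcutaneously (10⁶ cells/mouse). At 400 mm³ tumour volume they were split into two groups (n = 5). Each group received test compound or vehicle (10% DMSO + 10% PEG400 + 80% saline) i.p. daily for two weeks. Caliper tumour volume and body weight were taken every 2–3 days. Tumours were harvested 12 h after the last dose.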

[5] = target: T3, α1B-AR (Homo sapiens, UniProt P35368); test: Western blot analysis of α1B-AR level in stably transfected HEK293 cells; type: cell-based; details: 12 h
T3 sequence (P35368 1-520): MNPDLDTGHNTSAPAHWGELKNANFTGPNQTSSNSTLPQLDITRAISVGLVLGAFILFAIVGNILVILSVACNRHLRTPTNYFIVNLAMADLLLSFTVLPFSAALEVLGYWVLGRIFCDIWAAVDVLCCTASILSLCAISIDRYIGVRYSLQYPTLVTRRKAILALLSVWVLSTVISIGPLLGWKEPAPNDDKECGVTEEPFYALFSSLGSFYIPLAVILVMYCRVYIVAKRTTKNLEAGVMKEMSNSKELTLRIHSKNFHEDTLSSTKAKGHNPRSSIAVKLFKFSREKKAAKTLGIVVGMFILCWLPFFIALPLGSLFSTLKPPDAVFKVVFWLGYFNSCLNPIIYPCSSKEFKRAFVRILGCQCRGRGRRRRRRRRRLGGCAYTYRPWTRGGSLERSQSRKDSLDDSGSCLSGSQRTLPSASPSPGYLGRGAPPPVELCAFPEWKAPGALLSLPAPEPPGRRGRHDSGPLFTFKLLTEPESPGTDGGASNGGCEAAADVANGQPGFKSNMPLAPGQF

Structure (SMILES)	DC50 [1]	pIC50 [2]	effect on α1A-AR level (Western blot, in words) [1]	antiproliferation activity on PC-3 cells (in words) [2]	other results
COc1cc2nc(N3CCN(C(=O)c4ccco4)CC3)nc(N)c2cc1OC [Prazosin, prazosin, reference compound]	–	4.93	–	–	–
COc1cc2nc(N3CCN(C(=O)c4cn(CCOCCOCCOCC(=O)Nc5cccc6c5C(=O)N(C5CCC(=O)N(C)C5=O)C6=O)nn4)CC3)nc(N)c2cc1OC (centres unmarked) [Compound 11, 2-(2-(2-(2-(4-(4-(4-Amino-6,7-dimethoxyquinazolin-2-yl)piperazine-1-carbonyl)-1H-1,2,3-triazol-1-yl)ethoxy)ethoxy)ethoxy)-N-(2-(1-methyl-2,6-dioxopiperidin-3-yl)-1,3-dioxoisoindolin4-yl)acetamide]	–	–	incapable of inducing α1A-AR degradation	–	–

Further lines, with some results ahead:

DC50 [1]	pIC50 [2]	effect on α1A-AR level (Western blot, in words) [1]	Structure (SMILES)	antiproliferation activity on PC-3 cells (in words) [2]	other results
~4.32 µM	–	–	COc1cc2nc(N3CCN(C(=O)c4cn(CCOCC(=O)Nc5cccc6c5C(=O)N(C5CCC(=O)NC5=O)C6=O)nn4)CC3)nc(N)c2cc1OC (centres unmarked) [Compound 9a, 2-(2-(4-(4-(4-Amino-6,7-dimethoxyquinazolin-2-yl)piperazine-1-carbonyl)-1H-1,2,3-triazol-1-yl)ethoxy)-N-(2-(2,6-dioxopiperidin-3-yl)-1,3-dioxoisoindolin-4-yl)acetamide]	concentration-dependent antiproliferation activities	–
~2.86 µM and 2.86 µM	5.21	–	COc1cc2nc(N3CCN(C(=O)c4cn(CCOCCOCCOCC(=O)Nc5cccc6c5C(=O)N(C5CCC(=O)NC5=O)C6=O)nn4)CC3)nc(N)c2cc1OC (centres unmarked) [Compound 9c, 2-(2-(2-(2-(4-(4-(4-Amino-6,7-dimethoxyquinazolin-2-yl)piperazine-1-carbonyl)-1H-1,2,3-triazol-1-yl)ethoxy)ethoxy)ethoxy)-N-(2-(2,6-dioxopiperidin-3-yl)-1,3-dioxoisoindolin-4-yl)acetamide]	concentration-dependent antiproliferation activities	influence on α1D-AR level (in words) [3]: slight influence; Dmax ([1]; HEK293, read-out: maximal level of degradation (Dmax) of α1A-AR): 94%; time for α1A-AR level to recover to basal level after washout ([1]; after 12 h pretreatment with 10 μmol/L, cells washed thoroughly): approximately 24 h; α1A-AR degradation after bortezomib pretreatment (in words) ([1]; pretreatment of cells using bortezomib for more than 7 h): could no longer trigger the degradation; average tumor size and mass vs vehicle-treated group (in words) [4]: noticeably decreased; body weight (in words) ([4]; nude mice): without noticeable loss of body weight; effect on tumor growth (in words) ([4]; nude mice with PC-3 xenografts): significant antitumor effect; also recorded: significant suppression of tumor growth; degradation activity for α1B-AR (in words) [5]: no degradation activity
–	–	did not show too much effect	COc1cc2nc(N3CCN(C(=O)c4cn(CCOCCOCC(=O)Nc5cccc6c5C(=O)N(C5CCC(=O)NC5=O)C6=O)nn4)CC3)nc(N)c2cc1OC (centres unmarked) [Compound 9b, 2-(2-(2-(4-(4-(4-Amino-6,7-dimethoxyquinazolin-2-yl)piperazine-1-carbonyl)-1H-1,2,3-triazol-1-yl)ethoxy)ethoxy)-N-(2-(2,6-dioxopiperidin-3-yl)-1,3-dioxoisoindolin-4-yl)acetamide]	much less influence	–
